Measurements from ChEMBL document CHEMBL1131490, “1,4-Cyclohexanecarboxylates: potent and selective inhibitors of phosophodiesterase 4 for the treatment of asthma” (J Med Chem, 1998).

What was measured:
Phosphodiesterase 4 = Phosphodiesterase 4 (Homo sapiens, UniProt P27815+Q08499+Q07343+Q08493); experiment: Inhibition activity against human monocyte derived PDE4 catalytic activity (LPDE4); assay type: protein assay
Cavia porcellus [1] = experiment: Antigen-induced bronchoconstriction in guinea pigs after iv administration 10 min pre-treatment; assay type: functional; details: read-out: ID50 (the source's name)
Summary of the method: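 Anesthetized guinea pigs, compound given intravenously, with bronchoconstriction provoked by antigen challenge.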

[2] = The value for hypothermia against antigen provocation (po); details: in vivo
Cavia porcellus [3] = experiment: Antigen-induced bronchoconstriction in guinea pigs after peroral administration 1 hour pre-treatment; assay type: functional; details: po, read-out: ID50 (the source's name)
Mus musculus [4] = experiment: Reversal of reserpine-induced hypothermia in the mouse on peroral administration; assay type: functional; details: po
Canis familiaris [5] = experiment: Emetic effect in dogs by intravenous administration; assay type: functional; details: Canis lupus familiaris
Mus musculus [6] = species on record: Mus musculus; experiment: Inhibition of lipopolysaccharide (LPS)-induced TNF alpha generation in mouse; assay type: functional; details: read-out: ID50 (the source's name)
Summary of the method: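 Human monocytes adoptively transferred into mice, then LPS challenge. Compound dosed orally; human TNFα generation measured. ID50 taken from the mean response of three to eight animals.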

Oryctolagus cuniculus = species on record: Oryctolagus cuniculus; experiment: Stimulation of acid secretion from rabbit parietal glands; assay type: functional
Homo sapiens = species on record: Homo sapiens; experiment: (§1) Inhibition of lipopolysaccharide (LPS)-induced TNF alpha release by human monocytes; assay type: functional
Mus musculus [7] = species on record: Mus musculus; experiment: Reversal of reserpine-induced hypothermia in the mouse; assay type: functional
Canis familiaris [8] = species on record: Canis familiaris; experiment: Emetic effect in dogs; assay type: functional; details: Canis lupus familiaris
[9] = as §1; assay type: functional
Mus musculus [10] = species on record: Mus musculus; experiment: Reversal of reserpine-induced hypothermia in mouse by peroral dose; assay type: functional; details: po

| Compound | IC50 (Phosphodiesterase 4) | ED50 (Cavia porcellus [1]) | also measured |
| --- | --- | --- | --- |
| COc1ccc([C@@H]2CC(=O)N(Cc3ccc(N)cc3)C2)cc1OC1CCCC1 | 195 nM | 10 mg/kg | – |
| COc1ccc(C2CCC(C(=O)O)CC2)cc1OC1CCCC1 (stereo not given) | 1200 nM | – | – |
| COc1ccc(C2CCC(=O)CC2)cc1OC1CCCC1 | 120 nM | – | – |
| COc1ccc(C2CCC(C(=O)O)C2)cc1OC1CCCC1 (stereo not given) | 1200 nM | 0.5 mg/kg | selectivity ratio [2]: 0.17; ED50 (Cavia porcellus [3]): 3 mg/kg; ED50 (Mus musculus [4]): 0.5 mg/kg |
| COc1ccc(C2CCC(=O)C2)cc1OC1CCCC1 (stereo not given) | 500 nM | – | – |
| COc1ccc(C2(C=O)CCC(=O)CC2)cc1OC1CCCC1 | 340 nM | – | – |
| COc1ccc(C2(C#N)CCC(c3nnn[nH]3)CC2)cc1OC1CCCC1 (stereo not given) | 740 nM | – | – |
| COc1ccc(C2CC(=O)N(Cc3ccc(N)cc3)C2)cc1OC1CCCC1 (stereo not given) | 52 nM | 0.5 mg/kg | – |
| COc1ccc([C@]2(C#N)CC[C@@H](C(=O)O)CC2)cc1OC1CCCC1 (stereo in doubt; 1) [CILOMILAST] | – | 1.8 mg/kg | ED50 (Canis familiaris [5]): 4.6 mg/kg; ED50 (Mus musculus [6]): 4.9 mg/kg; EC50 (Oryctolagus cuniculus): 800 nM; IC50 (Homo sapiens): 110 nM; ED50 (Mus musculus [7]): 2.3 mg/kg |
| COc1ccc([C@@H]2CNC(=O)C2)cc1OC1CCCC1 [(-)-ROLIPRAM] | – | 0.2 mg/kg | ED50 (Canis familiaris [8]): 0.04 mg/kg; ED50 (Mus musculus [6]): 5.1 mg/kg; ED50 (Cavia porcellus [3]): 2 mg/kg; EC50 (Oryctolagus cuniculus): 4 nM; IC50 [9]: 70 nM; ED50 (Mus musculus [4]): 0.2 mg/kg |
| COc1ccc([C@H]2CNC(=O)C2)cc1OC1CCCC1 [S-ROLIPRAM] | – | 0.2 mg/kg | ED50 (Mus musculus [10]): > 10 mg/kg; ED50 (Cavia porcellus [3]): 2 mg/kg |

Further lines, with some results ahead:

| IC50 (Phosphodiesterase 4) | Compound | ED50 (Cavia porcellus [1]) | also measured |
| --- | --- | --- | --- |
| 320 nM | COc1ccc(C2(C(N)=O)CCC(=O)CC2)cc1OC1CCCC1 | – | – |
| 2500 nM | COc1ccc(C2(CO)CCC(=O)CC2)cc1OC1CCCC1 | – | – |
| 80 nM | C#CC1(c2ccc(OC)c(OC3CCCC3)c2)CCC(=O)CC1 | – | – |
| 44 nM | COc1ccc(C2(C#N)CCC(=O)CC2)cc1OC1CCCC1 | – | – |
| 1180 nM | COc1ccc(C2(CF)CCC(=O)CC2)cc1OC1CCCC1 | – | – |
